Results as given in ChEMBL document CHEMBL4680236, “Design, synthesis and structure-activity relationships of novel 15-membered macrolides: Quinolone/quinoline-containing sidechains tethered to the C-6 position of azithromycin acylides” (Eur J Med Chem, 2020).
Converted amounts (≈) assume the structure as drawn.

Legend:
Type in all cases: functional
[1] = test system: Streptococcus pneumoniae; assay: Ratio of MBC to MIC against Erythromycin-susceptible Streptococcus pneumoniae ATCC 49619
[2] = test system: Streptococcus pneumoniae; assay: Antibacterial activity against penicillin-susceptible Streptococcus pneumoniae PU09 harboring mef gene assessed as reduction in microbial growth
[3] = test system: Haemophilus influenzae; assay: Antibacterial activity against azithromycin-susceptible Haemophilus influenzae ATCC 49247 assessed as reduction in microbial growth
[4] = test system: Staphylococcus aureus; assay: Ratio of MBC to MIC against MLSB/methicillin/ciprofloxacin-resistant Staphylococcus aureus PU32 harboring ermA gene
[5] = test system: Haemophilus influenzae; assay: Ratio of MBC to MIC against azithromycin-susceptible Haemophilus influenzae ATCC 49247
[6] = test system: Streptococcus pyogenes; assay: Ratio of MBC to MIC against MLSB-resistant Streptococcus pyogenes 12-206 harboring ermA gene
[7] = test system: Streptococcus pyogenes; assay: Antibacterial activity against MLSB-resistant Streptococcus pyogenes 12-206 harboring ermA gene assessed as reduction in microbial growth
[8] = test system: Streptococcus pneumoniae; assay: Antibacterial activity against Erythromycin-susceptible Streptococcus pneumoniae ATCC 49619 assessed as reduction in microbial growth
[9] = test system: Streptococcus pneumoniae; assay: Antibacterial activity against MLSB-resistant Streptococcus pneumoniae 07P390 harboring ermB gene assessed as reduction in microbial growth
[10] = test system: Streptococcus pneumoniae; assay: Bactericidal activity against MLSB-resistant Streptococcus pneumoniae 07P390 harboring ermB gene assessed as reduction in microbial growth
Outline: (§1)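 Bacteria were exposed to 1- to 8-fold their MIC of test sample, then transferred to fresh culture medium without antibacterial compound and incubated for the required time. Colonies were then counted. MBC is the lowest concentration giving a reduction in colony number of >3 Log₁₀.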

[11] = test system: Staphylococcus aureus; assay: Antibacterial activity against MLSB/methicillin-resistant Staphylococcus aureus 15B196 assessed as reduction in microbial growth
[12] = test system: Staphylococcus aureus; assay: Bactericidal activity against MLSB/methicillin-resistant Staphylococcus aureus 15B196; outline: as §1
[13] = test system: Staphylococcus aureus; assay: Antibacterial activity against MLSB/methicillin/ciprofloxacin-resistant Staphylococcus aureus PU32 harboring ermA gene assessed as reduction in microbial growth
[14] = test system: Streptococcus pneumoniae; assay: Bactericidal activity against penicillin-susceptible Streptococcus pneumoniae PU09 harboring mef gene; outline: as §1
[15] = test system: Streptococcus pneumoniae; assay: Bactericidal activity against Erythromycin-susceptible Streptococcus pneumoniae ATCC 49619
Outline: (§2)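 Bacteria were exposed to 1- to 8-fold MIC of the sample, then transferred to fresh medium without antibacterial. After further incubation, colonies were counted. MBC was taken as the lowest concentration giving a >3 log10 reduction in colony number.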

[16] = test system: Streptococcus pyogenes; assay: Bactericidal activity against MLSB-resistant Streptococcus pyogenes 12-206 harboring ermA gene; outline: as §1
[17] = test system: Streptococcus pneumoniae; assay: Ratio of MBC to MIC against penicillin-susceptible Streptococcus pneumoniae PU09
[18] = test system: Haemophilus influenzae; assay: Bactericidal activity against azithromycin-susceptible Haemophilus influenzae ATCC 49247; outline: as §2
[19] = test system: Staphylococcus aureus; assay: Bactericidal activity against MLSB/methicillin/ciprofloxacin-resistant Staphylococcus aureus PU32 harboring ermA gene; outline: as §1

Row | SMILES | Ratio [1] | MIC [2] [µg/mL] | MIC [3] [µg/mL] | Ratio [4] | Ratio [5] | Ratio [6] | MIC [7] [µg/mL] | MIC [8] [µg/mL] | MIC [9] [µg/mL] | MBC [10] [µg/mL] | MIC [11] [µg/mL] | MBC [12] [µg/mL] | MIC [13] [µg/mL] | MBC [14] [µg/mL] | MBC [15] [µg/mL] | MBC [16] [µg/mL] | Ratio [17] | MBC [18] [µg/mL] | MBC [19] [µg/mL]
1 | CC[C@H]1OC(=O)[C@H](C)[C@@H](OC(=O)Cc2ccccn2)[C@H](C)[C@@H](O[C@@H]2O[C@H](C)C[C@H](N(C)C)[C@H]2O)[C@](C)(OC(=O)CCNCCC#Cc2ccc3c(c2)c(=O)c(C(N)=O)cn3C2CC2)C[C@@H](C)CN(C)[C@H](C)[C@H]2OC(=O)O[C@@]21C | 2 | 4 | 64 | >4 | 2 | 4 | 16 | 0.5 | 64 | 128 | 128 | > 256 | 64 | 8 (≈ 7.37 µM) | 1 (≈ 0.921 µM) | 64 (≈ 59 µM) | 2 | 128 (≈ 118 µM) | > 256
2 | CC[C@H]1OC(=O)[C@H](C)[C@@H](OC(=O)Cc2ccccn2)[C@H](C)[C@@H](O[C@@H]2O[C@H](C)C[C@H](N(C)C)[C@H]2O)[C@](C)(OC(=O)CCN2CCN(c3cc4c(cc3F)c(=O)c(C(N)=O)cn4C3CC3)CC2)C[C@@H](C)CN(C)[C@H](C)[C@@H](O)[C@]1(C)O | 2 | 4 | 64 |  | 2 | 8 | 16 | 0.25 | 128 | 128 | > 256 | > 256 | 128 | 4 (≈ 3.66 µM) | 0.5 (≈ 0.457 µM) | 128 (≈ 117 µM) | 1 | 128 (≈ 117 µM) | > 256
3 | CC[C@H]1OC(=O)[C@H](C)[C@@H](OC(=O)Cc2cccnc2)[C@H](C)[C@@H](O[C@@H]2O[C@H](C)C[C@H](N(C)C)[C@H]2O)[C@](C)(OC(=O)CCNCCC#Cc2ccc3c(c2)c(=O)c(C(N)=O)cn3C2CC2)C[C@@H](C)CN(C)[C@H](C)[C@H]2OC(=O)O[C@@]21C | 2 | 4 | 64 | >4 | 1 | 2 | 32 | 1 | 64 | 128 | > 256 | > 256 | 64 | 8 (≈ 7.37 µM) | 2 (≈ 1.84 µM) | 64 (≈ 59 µM) | 2 | 64 (≈ 59 µM) | > 256
4 | CC[C@H]1OC(=O)[C@H](C)[C@@H](OC(=O)Cc2ccccn2)[C@H](C)[C@@H](O[C@@H]2O[C@H](C)C[C@H](N(C)C)[C@H]2O)[C@](C)(OC(=O)CCNCCC#Cc2ccc3c(c2)c(=O)c(C(N)=O)cn3C)C[C@@H](C)CN(C)[C@H](C)[C@@H](O)[C@]1(C)O | 2 | 2 | 32 | >8 | 2 | >8 | 8 | 0.25 | 256 | > 256 | > 256 | > 256 | 16 | 4 (≈ 3.87 µM) | 0.5 (≈ 0.484 µM) | > 64 | 2 | 64 (≈ 61.9 µM) | > 128
5 | CC[C@H]1OC(=O)[C@H](C)[C@@H](OC(=O)Cc2ccccn2)[C@H](C)[C@@H](O[C@@H]2O[C@H](C)C[C@H](N(C)C)[C@H]2O)[C@](C)(OC(=O)CCNCCC#Cc2ccc3c(c2)c(=O)c(C(N)=O)cn3C2CC2)C[C@@H](C)CN(C)[C@H](C)[C@@H](O)[C@]1(C)O | 1 | 4 | 64 |  | 1 | 4 | 32 | 0.5 | 256 | > 256 | > 256 | > 256 | 128 | 4 (≈ 3.78 µM) | 0.5 (≈ 0.472 µM) | 128 (≈ 121 µM) | 1 | 64 (≈ 60.4 µM) | > 256
6 | CC[C@H]1OC(=O)[C@H](C)[C@@H](OC(=O)Cc2ccccn2)[C@H](C)[C@@H](O[C@@H]2O[C@H](C)C[C@H](N(C)C)[C@H]2O)[C@](C)(OC(=O)CCNCCC#Cc2cncc(C(N)=O)c2)C[C@@H](C)CN(C)[C@H](C)[C@@H](O)[C@]1(C)O | 1 | 2 | 64 | >8 | 2 | >8 | 4 | 0.25 | 128 | > 256 | > 256 | > 256 | 16 | 4 (≈ 4.2 µM) | 0.25 (≈ 0.262 µM) | > 32 | 2 | 128 (≈ 134 µM) | > 128
7 | CC[C@H]1OC(=O)[C@H](C)[C@@H](OC(=O)Cc2ccccn2)[C@H](C)[C@@H](O[C@@H]2O[C@H](C)C[C@H](N(C)C)[C@H]2O)[C@](C)(OC(=O)CCN2CCN(c3cc4c(cc3F)c(=O)c(C(N)=O)cn4CC)CC2)C[C@@H](C)CN(C)[C@H](C)[C@@H](O)[C@]1(C)O | 2 | 4 | 4 |  | 1 | 8 | 16 | 0.5 | 64 | 128 | 128 | 128 (≈ 118 µM) | 128 | 8 (≈ 7.39 µM) | 1 (≈ 0.924 µM) | 128 (≈ 118 µM) | 2 | 4 (≈ 3.7 µM) | > 256
8 | CC[C@H]1OC(=O)[C@H](C)[C@@H](OC(=O)Cc2ccccn2)[C@H](C)[C@@H](O[C@@H]2O[C@H](C)C[C@H](N(C)C)[C@H]2O)[C@](C)(OC(=O)CCNCCC#Cc2ccc3c(c2)c(=O)c(C(N)=O)cn3CC)C[C@@H](C)CN(C)[C@H](C)[C@@H](O)[C@]1(C)O | 4 | 2 | 16 | >8 | 1 | >8 | 8 | 0.12 | 256 | > 256 | > 256 | > 256 | 32 | 2 (≈ 1.91 µM) | 0.5 (≈ 0.477 µM) | > 64 | 1 | 16 (≈ 15.3 µM) | > 256
9 | CC[C@H]1OC(=O)[C@H](C)[C@@H](OC(=O)Cc2ccccn2)[C@H](C)[C@@H](O[C@@H]2O[C@H](C)C[C@H](N(C)C)[C@H]2O)[C@](C)(OC(=O)CCN2CCN(c3nc4c(cc3F)c(=O)c(C(N)=O)cn4CC)CC2)C[C@@H](C)CN(C)[C@H](C)[C@@H](O)[C@]1(C)O | 2 | 2 | 8 | >8 | 1 | >8 | 16 | 0.5 | 64 | 128 | 256 | > 256 | 32 | 4 (≈ 3.69 µM) | 1 (≈ 0.923 µM) | > 128 | 2 | 8 (≈ 7.38 µM) | > 256
10 | CC[C@H]1OC(=O)[C@H](C)[C@@H](OC(=O)Cc2ccccn2)[C@H](C)[C@@H](O[C@@H]2O[C@H](C)C[C@H](N(C)C)[C@H]2O)[C@](C)(OC(=O)CCNCCC#Cc2ccc3c(c2)c(=O)c(C(=O)NC)cn3C2CC2)C[C@@H](C)CN(C)[C@H](C)[C@@H](O)[C@]1(C)O | 2 | 4 | 64 |  | 2 | 4 | 32 | 0.5 | 256 | 256 | > 256 | > 256 | > 256 | 8 (≈ 7.45 µM) | 1 (≈ 0.932 µM) | 128 (≈ 119 µM) | 2 | 128 (≈ 119 µM) | > 256
11 | CC[C@H]1OC(=O)[C@H](C)[C@@H](OC(=O)Cc2ccccn2)[C@H](C)[C@@H](O[C@@H]2O[C@H](C)C[C@H](N(C)C)[C@H]2O)[C@](C)(OC(=O)CCN2CCN(c3cc4c(cc3F)c(=O)c(C(=O)O)cn4C3CC3)CC2)C[C@@H](C)CN(C)[C@H](C)[C@H]2OC(=O)O[C@@]21C | 4 | 4 | 8 |  | 2 | >8 | 64 | 4 | > 256 | > 256 | > 256 | > 256 | > 256 | 16 (≈ 14.3 µM) | 16 (≈ 14.3 µM) | > 256 | 4 | 16 (≈ 14.3 µM) | > 256
